Laboratory results published in ChEMBL document CHEMBL3244255, “Methotrexate analogues. 10. Direct coupling of methotrexate and diethyl L-glutamate in the presence of peptide bond-forming reagents” (J Med Chem, 1978).
≈ marks a conversion by molar mass, not a printed value.

Legend:
[1] = Retardation factor of the compound using CHCl3-MeOH at ratio of 6:1 as solvent system by thin layer chromatography; format: physicochemical
[2] = Retardation factor of the compound using C6H6-MeOH-AcOH at ratio of 9:3:1 as solvent system by thin layer chromatography; format: physicochemical
[3] = system: L1210; assay: Antitumor activity against mouse L1210 cells xenografted in mouse assessed as increase in median host lifespan at 160 mg/kg, ip administered q3d on days 1, 4 and 7; format: functional; conditions: route intraperitoneal
Procedure, shortened: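 Mice implanted ip with 10^5 L1210 leukemia cells. Drug was dissolved in 0.005 M sodium phosphate buffer, pH 7.4, freshly prepared before use, and injected ip on days 1, 4 and 7 after implantation. The dose range tested was 20–160 mg/kg. Five mice per group, 15 controls. Read-out is the percent increase in median life span versus untreated mice.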

[4] = Retardation factor of the compound using C6H6-MeOH-AcOH at ratio of 9:6:1 as solvent system by thin layer chromatography; format: physicochemical
[5] = Retardation factor of the compound using CHCl3-MeOH at ratio of 1:1 as solvent system by thin layer chromatography; format: physicochemical
[6] = system: CCRF-CEM; assay: Growth inhibition of human CCRF-CEM cells; format: functional; conditions: read-out: ID50 (the source's name)
Procedure, shortened: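 Human lymphoblastic leukaemia CCRF-CEM cells were grown in culture with the compound, and the concentration giving 50% growth inhibition (ID50) was reported in µg/mL.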

[7] = Retardation factor of the compound using CHCl3-MeOH at ratio of 3:1 as solvent system by thin layer chromatography; format: physicochemical
[8] = system: Mus musculus; assay: Toxicity in mouse xenografted with mouse L1210 cells assessed as body weight loss at 80 to 160 mg/kg, ip administered q3d on days 1,4 and 7; format: organism-based; set-up: dose 80-160 mg/kg, route intraperitoneal; conditions: in vivo
Procedure, shortened: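 Mice were implanted ip with 10^5 L1210 cells and dosed ip on days 1, 4 and 7 after implantation. Soluble compounds were dissolved in freshly prepared 0.005 M sodium phosphate, pH 7.4; an insoluble one was suspended in 10% Tween 80. Groups had five mice, with 15 untreated controls, and body weight loss was scored as toxicity.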

[9] = Retardation factor of the compound using C6H6-MeOH-AcOH at ratio of 45:30:1 as solvent system by thin layer chromatography; format: physicochemical
[10] = system: L1210; assay: Anticancer activity against mouse L1210 cells xenografted in mouse assessed as increase in median host survival at 120 mg/kg, ip administered q3d on days 1, 4, 7; format: functional; conditions: route intraperitoneal
[11] = system: L1210; assay: Antitumor activity against mouse L1210 cells xenografted in mouse assessed as increase in median host lifespan at 15 mg/kg, ip administered q3d on days 1, 4 and 7; format: functional; conditions: route intraperitoneal
Procedure, shortened: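 L1210 murine leukemia, 10^5 cells implanted ip; drug given ip on days 1, 4 and 7 after implantation, as disodium salt in aqueous solution. Five mice per treated group, 15 untreated controls. Read-out is the percent increase in median survival time over untreated mice.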

Row | Rf [1] | Rf [5] | IC50 [6] [µg/mL] | Rf [7] | Compound | Rf [2] | Activity [3] [%] | Rf [4] | Activity [8] | Rf [9] | survival at 120 mg/kg [10] [%] | Activity [11] [%]
1 | 0.46 | 0.82 | 3.8 (≈ 4.61 µM) | 0.78 | CCOC(=O)CC[C@H](NC(=O)CC[C@H](NC(=O)c1ccc(N(C)Cc2cnc3nc(N)nc(N)c3n2)cc1)C(=O)N[C@@H](CCC(=O)OCC)C(=O)OCC)C(=O)OCC | – | – | – | – | – | – | –
2 | 0.43 | 0.82 | 9 (≈ 10.9 µM) | 0.77 | CCOC(=O)CC[C@H](NC(=O)CC[C@@H](NC(=O)c1ccc(N(C)Cc2cnc3nc(N)nc(N)c3n2)cc1)C(=O)N[C@@H](CCC(=O)OCC)C(=O)OCC)C(=O)OCC | – | – | – | – | – | – | –
3 | 0.44 | 0.79 | 1.8 (≈ 2.7 µM) | 0.76 | CCOC(=O)CC[C@H](NC(=O)CC[C@H](NC(=O)c1ccc(N(C)Cc2cnc3nc(N)nc(N)c3n2)cc1)C(=O)OCC)C(=O)OCC | – | – | – | – | – | – | –
4 | 0.4 | 0.79 | 0.85 (≈ 1.27 µM) | 0.73 | CCOC(=O)CC[C@H](NC(=O)c1ccc(N(C)Cc2cnc3nc(N)nc(N)c3n2)cc1)C(=O)N[C@@H](CCC(=O)OCC)C(=O)OCC | – | – | – | – | – | – | –
5 | – | – | – | – | CCOC(=O)CC[C@H](NC(=O)CC[C@H](NC(=O)c1ccc(N(C)Cc2cnc3nc(N)nc(N)c3n2)cc1)C(=O)O)C(=O)OCC [listing 2 of 2 here] | – | – | – | – | – | 77 | –
6 | 0.4 | 0.82 | – | 0.77 | CCOC(=O)CCC(NC(=O)CCC(NC(=O)c1ccc(N(C)Cc2cnc3nc(N)nc(N)c3n2)cc1)C(=O)NC(CCC(=O)OCC)C(=O)OCC)C(=O)OCC (mixture of isomers) | 0.47 | – | 0.68 | – | 0.82 | – | –
7 | – | – | – | – | CN(Cc1cnc2nc(N)nc(N)c2n1)c1ccc(C(=O)N[C@@H](CCC(=O)[O-])C(=O)[O-])cc1.[Na+].[Na+] [METHOTREXATE SODIUM] | – | – | – | – | – | – | 60

Row | Compound | Rf [1] | Rf [5] | IC50 [6] [µg/mL] | Rf [7] | Rf [2] | Activity [3] [%] | Rf [4] | Activity [8] | Rf [9] | survival at 120 mg/kg [10] [%] | Activity [11] [%]
8 | CCOC(=O)CC[C@H](NC(=O)CC[C@H](NC(=O)c1ccc(N(C)Cc2cnc3nc(N)nc(N)c3n2)cc1)C(=O)O)C(=O)OCC [listing 1 of 2 here] | 0.01 | 0.23 | 0.88 (≈ 1.38 µM) | 0.02 | 0.2 | 40 | 0.35 | Toxic | 0.44 | – | –
9 | CCOC(=O)CC[C@H](NC(=O)[C@H](CCC(=O)O)NC(=O)c1ccc(N(C)Cc2cnc3nc(N)nc(N)c3n2)cc1)C(=O)OCC | 0.04 | 0.28 | > 10 | 0.1 | 0.31 | 10 | 0.46 | Toxic | 0.58 | – | –
10 | CN(Cc1cnc2nc(N)nc(N)c2n1)c1ccc(C(=O)N[C@@H](CCC(=O)O)C(=O)O)cc1 [METHOTREXATE] | – | – | 0.003 (≈ 0.0066 µM) | – | – | – | – | – | – | – | –
